Test results: ChEMBL document CHEMBL4196123, “Discovery of an Orally Bioavailable Dual PI3K/mTOR Inhibitor Based on Sulfonyl-Substituted Morpholinopyrimidines” (ACS Med Chem Lett, 2018)

Assays:
HUVEC = experiment: Cytotoxicity against HUVEC after 72 hrs by MTT assay; type: cell-based; conditions: Homo sapiens
[1] = Oral bioavailability in CD1 mouse at 10 mg/kg administered via gavage by LC-MS/MS analysis; type: ADME, organism-based; conditions: in vivo
[2] = biological target: PI3-kinase p110-alpha/p85-alpha (Homo sapiens, UniProt P42336, E545K); experiment: Inhibition of recombinant human His-tagged p85alpha/p110alpha E545K mutant expressed in insect cells
[3] = biological target: Serine/threonine-protein kinase mTOR (Homo sapiens, UniProt P42345); experiment: Inhibition of recombinant human GST-tagged mTOR catalytic domain (1360 to 2549 residues) expressed in baculovirus expression system using GFP-4EBP1 as substrate measured after 1 hr by Lathascreen method
PI3K p110 beta/p85 alpha = PI3K p110 beta/p85 alpha (Homo sapiens, UniProt P42338); experiment: Inhibition of recombinant human full-length N-terminal His6-tagged p110beta/recombinant human full length p85alpha expressed in baculovirus infected Sf21 insect cells using PIP2 as substrate measured after 1 hr by Alexa633 Tracer-based fluorescence polarization assay
T47D = experiment: Antiproliferative activity against human T47D cells harboring PI3KCA H1047R mutant after 72 hrs by MTT assay; type: functional, cell-based
HT-29 = experiment: Antitumor activity against human HT-29 cells harboring PIK3CA P449T mutant xenografted in Balb/c nu/nu mouse assessed as tumor growth inhibition at 3.75 mg/kg, po administered daily via gavage for 27 days relative to control; type: functional; conditions: HT-29, po, 648 h, read-out: TGI
Method in brief: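 Balb/c nu/nu mice carrying HT-29 xenografts were dosed by daily oral gavage for 27 days, starting when mean tumor size was about 240 mm³; vehicle group as control. Tumor volume estimated over time, and TGI calculated after 27 days. Mean ± SEM, n = 6. Dunnett's multiple comparison test.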

[4] = AUClast in CD1 mouse at 10 mg/kg, po administered via gavage by LC-MS/MS analysis; type: ADME, organism-based; set-up: dose 10 mg/kg, time 0 - last, route oral; conditions: in vivo
[5] = biological target: PI3-kinase p110-alpha/p85-alpha (Homo sapiens, UniProt P42336); experiment: Inhibition of recombinant human full length N-terminal His-tagged p110alpha/p85alpha expressed in baculovirus expression system using PIP2 as substrate measured after 1 hr by Alexa633 Tracer-based fluorescence polarization assay
Method in brief: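 PI3Kα enzyme inhibition; IC50 is the mean of duplicate measurements.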

[6] = Cmax in CD1 mouse at 10 mg/kg, po administered via gavage by LC-MS/MS analysis; type: ADME, organism-based; set-up: dose 10 mg/kg, route oral; conditions: in vivo

Chain of PI3-kinase p110-alpha/p85-alpha (Homo sapiens, UniProt P42336) (P27986 whole entry): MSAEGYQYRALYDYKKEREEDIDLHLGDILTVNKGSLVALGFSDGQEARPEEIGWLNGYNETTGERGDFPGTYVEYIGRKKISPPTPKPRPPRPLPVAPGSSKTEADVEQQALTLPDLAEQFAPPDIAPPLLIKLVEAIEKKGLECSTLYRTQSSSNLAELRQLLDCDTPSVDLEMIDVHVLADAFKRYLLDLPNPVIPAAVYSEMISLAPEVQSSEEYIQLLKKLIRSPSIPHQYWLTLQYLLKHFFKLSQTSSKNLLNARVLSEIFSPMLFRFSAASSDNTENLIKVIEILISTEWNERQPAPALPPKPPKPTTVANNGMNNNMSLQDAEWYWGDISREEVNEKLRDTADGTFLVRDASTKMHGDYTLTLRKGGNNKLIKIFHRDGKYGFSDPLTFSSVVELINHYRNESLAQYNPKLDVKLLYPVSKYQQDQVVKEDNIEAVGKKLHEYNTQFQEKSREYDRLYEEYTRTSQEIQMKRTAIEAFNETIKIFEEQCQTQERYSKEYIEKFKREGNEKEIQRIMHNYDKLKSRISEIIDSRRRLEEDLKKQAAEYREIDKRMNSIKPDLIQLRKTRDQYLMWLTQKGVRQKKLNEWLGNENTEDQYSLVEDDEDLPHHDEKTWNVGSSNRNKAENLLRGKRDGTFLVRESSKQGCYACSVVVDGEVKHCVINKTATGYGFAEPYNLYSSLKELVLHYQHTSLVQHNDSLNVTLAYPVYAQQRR
Chain of PI3-kinase p110-alpha/p85-alpha (Homo sapiens, UniProt P42336) (P42336 whole entry): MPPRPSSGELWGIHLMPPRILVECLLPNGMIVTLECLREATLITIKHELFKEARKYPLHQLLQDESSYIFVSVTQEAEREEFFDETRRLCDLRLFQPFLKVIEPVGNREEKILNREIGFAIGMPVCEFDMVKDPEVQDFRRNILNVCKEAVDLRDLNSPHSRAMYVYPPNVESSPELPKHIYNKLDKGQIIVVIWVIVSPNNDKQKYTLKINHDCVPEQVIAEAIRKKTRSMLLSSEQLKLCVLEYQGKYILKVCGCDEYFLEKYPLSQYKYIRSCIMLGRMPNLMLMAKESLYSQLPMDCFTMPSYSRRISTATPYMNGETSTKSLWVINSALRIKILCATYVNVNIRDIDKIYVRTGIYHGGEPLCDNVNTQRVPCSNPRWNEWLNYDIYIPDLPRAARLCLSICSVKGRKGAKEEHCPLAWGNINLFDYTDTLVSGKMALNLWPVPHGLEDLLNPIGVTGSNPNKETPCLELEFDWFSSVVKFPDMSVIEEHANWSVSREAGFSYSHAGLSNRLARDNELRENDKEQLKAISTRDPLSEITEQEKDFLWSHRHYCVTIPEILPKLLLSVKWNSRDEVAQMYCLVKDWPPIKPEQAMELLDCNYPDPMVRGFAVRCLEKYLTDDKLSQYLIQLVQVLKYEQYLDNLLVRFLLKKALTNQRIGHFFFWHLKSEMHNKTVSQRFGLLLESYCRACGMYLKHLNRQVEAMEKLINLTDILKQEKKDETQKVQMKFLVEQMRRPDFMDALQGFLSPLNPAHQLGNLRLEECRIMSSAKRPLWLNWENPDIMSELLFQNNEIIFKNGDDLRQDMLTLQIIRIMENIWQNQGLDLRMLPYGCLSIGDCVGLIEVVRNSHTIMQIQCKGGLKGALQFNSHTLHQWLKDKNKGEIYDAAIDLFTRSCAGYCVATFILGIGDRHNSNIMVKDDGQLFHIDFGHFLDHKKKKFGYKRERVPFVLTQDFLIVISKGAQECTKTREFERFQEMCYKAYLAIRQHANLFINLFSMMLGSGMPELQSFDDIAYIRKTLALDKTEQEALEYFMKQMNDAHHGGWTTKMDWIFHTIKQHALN
Chain of PI3K p110 beta/p85 alpha (P27986 whole entry): as the sequence (P27986 whole entry) above
Chain of PI3K p110 beta/p85 alpha (P42338 whole entry): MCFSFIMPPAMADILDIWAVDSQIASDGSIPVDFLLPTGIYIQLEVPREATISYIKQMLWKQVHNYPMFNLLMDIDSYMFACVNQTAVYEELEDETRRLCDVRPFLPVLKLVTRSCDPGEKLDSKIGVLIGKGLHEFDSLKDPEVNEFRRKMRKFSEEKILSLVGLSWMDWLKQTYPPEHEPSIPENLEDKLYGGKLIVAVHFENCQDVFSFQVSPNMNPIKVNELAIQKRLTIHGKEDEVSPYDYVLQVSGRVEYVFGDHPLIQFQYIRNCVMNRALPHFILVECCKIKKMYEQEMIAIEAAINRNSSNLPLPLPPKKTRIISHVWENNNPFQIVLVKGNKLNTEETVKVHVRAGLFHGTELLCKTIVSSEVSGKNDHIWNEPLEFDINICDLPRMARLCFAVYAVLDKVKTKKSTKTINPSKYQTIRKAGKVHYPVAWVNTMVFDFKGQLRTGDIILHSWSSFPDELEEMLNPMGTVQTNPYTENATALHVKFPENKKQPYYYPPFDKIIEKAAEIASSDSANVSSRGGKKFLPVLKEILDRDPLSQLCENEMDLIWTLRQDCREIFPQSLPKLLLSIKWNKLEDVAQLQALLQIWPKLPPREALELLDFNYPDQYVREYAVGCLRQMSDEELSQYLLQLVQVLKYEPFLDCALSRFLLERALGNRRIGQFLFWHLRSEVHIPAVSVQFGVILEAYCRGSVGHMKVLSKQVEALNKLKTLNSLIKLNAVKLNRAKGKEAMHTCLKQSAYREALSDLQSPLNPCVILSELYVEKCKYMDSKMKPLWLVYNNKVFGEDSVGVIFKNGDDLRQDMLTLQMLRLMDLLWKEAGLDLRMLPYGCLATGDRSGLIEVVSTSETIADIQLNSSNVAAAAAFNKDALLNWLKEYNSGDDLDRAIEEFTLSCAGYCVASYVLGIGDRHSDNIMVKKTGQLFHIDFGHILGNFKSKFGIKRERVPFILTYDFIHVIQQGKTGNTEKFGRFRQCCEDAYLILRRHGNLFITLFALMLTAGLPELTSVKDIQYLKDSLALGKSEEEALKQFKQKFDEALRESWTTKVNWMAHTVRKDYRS
Chain of PI3-kinase p110-alpha/p85-alpha (Homo sapiens, UniProt P42336, E545K) (P42336 whole entry E545K, looked up, the tested form may be a part): as the sequence (P42336 whole entry) above, with E545K counted along it

## C[C@H]1COCCN1c1nc(-c2cnc(N)cc2F)cc(C2(S(C)(=O)=O)CC2)n1
HUVEC
  IC50: 108 nM
[1]
  bioavailability: 94.6%
[2]
  IC50: 11 nM
[3]
  IC50: 186 nM
PI3K p110 beta/p85 alpha
  IC50: 376 nM
T47D
  IC50: 30 nM
HT-29
  inhibition in vivo at 3.75 mg/kg: 54.4%
[4]
  AUC(0-t): 10400 ng·h/mL
[5]
  IC50: 10 to 20 nM
[6]
  Cmax: 2980 ng/mL
